# According to ChEMBL document CHEMBL4689842, “EUbOPEN Chemogenomics Library wave 1” (2021):
# Tested on: HEK-293T
# Experiment: Multiplex assay against HEK293T;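 on Population Tubulin-Different-Phenotype (%): share of the cells with healthy nuclei that show this phenotype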
# Assay type: toxicity, cell-based
# Conditions: human
# How it was run: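 Live cells were stained at seeding with Hoechst33342, BioTracker Green Microtubule Cytoskeleton Dye, MitoTracker Red and Annexin V Alexa Fluor 680. Following compound addition, they were imaged on a CQ1 microscope at 37°C and 5% CO2 and gated by CellPathfinder machine learning into Hoechst high-intensity objects or normal cells, with normal cells split into healthy, pyknosed or fragmented nuclei and pyknosed cells into mitotic or apoptotic. Tubulin, mitochondrial-mass and membrane-permeability phenotypes are per cents of healthy-nucleus cells.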
# [1] = 12 h, 1 µM, compound concentration 1 uM, replicate 1
# [2] = 12 h, 1 µM, compound concentration 1 uM, replicate 2
# [3] = 12 h, 10 µM, compound concentration 10 uM, replicate 1
# [4] = 12 h, 10 µM, compound concentration 10 uM, replicate 2
# [5] = 24 h, 1 µM, compound concentration 1 uM, replicate 1
# [6] = 24 h, 1 µM, compound concentration 1 uM, replicate 2
# [7] = 24 h, 10 µM, compound concentration 10 uM, replicate 1
# [8] = 24 h, 10 µM, compound concentration 10 uM, replicate 2
# [9] = 48 h, 1 µM, compound concentration 1 uM, replicate 1
# [10] = 48 h, 1 µM, compound concentration 1 uM, replicate 2
# [11] = 48 h, 10 µM, compound concentration 10 uM, replicate 1
# [12] = 48 h, 10 µM, compound concentration 10 uM, replicate 2
smiles,measurement,setting,value
Cc1[nH]c(/C=C2\C(=O)Nc3ccc(S(=O)(=O)N(C)c4cccc(Cl)c4)cc32)c(C)c1C(=O)N1CCN(C)CC1,Population Apoptotic (%),[1],60%
same,Population Fragmented Nuclei (%),[1],7%
same,Population Healthy Nuclei (%),[1],47%
same,Population Hoechst High Intensity Objects (%),[1],16%
same,Population Membrane Permeable-Phenotype (%),[1],7%
same,Population Mitochondria Different-Phenotype (%),[1],93%
same,Population Mitotic Cells (%),[1],39%
same,Population Normal (%),[1],83%
same,Population Pyknosed Nuclei (%),[1],44%
same,Population Tubulin-Different-Phenotype (%),[1],91%
same,Total Cell Count,[1],198
same,Population Apoptotic (%),[2],23%
same,Population Fragmented Nuclei (%),[2],6%
same,Population Healthy Nuclei (%),[2],46%
same,Population Hoechst High Intensity Objects (%),[2],4%
same,Population Membrane Permeable-Phenotype (%),[2],18%
same,Population Mitochondria Different-Phenotype (%),[2],52%
same,Population Mitotic Cells (%),[2],76%
same,Population Normal (%),[2],95%
same,Population Pyknosed Nuclei (%),[2],47%
same,Population Tubulin-Different-Phenotype (%),[2],71%
same,Total Cell Count,[2],243
same,Population Apoptotic (%),[3],67%
same,Population Fragmented Nuclei (%),[3],12%
same,Population Healthy Nuclei (%),[3],29%
same,Population Hoechst High Intensity Objects (%),[3],15%
same,Population Membrane Permeable-Phenotype (%),[3],5%
same,Population Mitochondria Different-Phenotype (%),[3],90%
same,Population Mitotic Cells (%),[3],32%
same,Population Normal (%),[3],84%
same,Population Pyknosed Nuclei (%),[3],57%
same,Population Tubulin-Different-Phenotype (%),[3],98%
same,Total Cell Count,[3],214
same,Population Apoptotic (%),[4],50%
same,Population Fragmented Nuclei (%),[4],4%
same,Population Healthy Nuclei (%),[4],40%
same,Population Hoechst High Intensity Objects (%),[4],5%
same,Population Membrane Permeable-Phenotype (%),[4],19%
same,Population Mitochondria Different-Phenotype (%),[4],57%
same,Population Mitotic Cells (%),[4],50%
same,Population Normal (%),[4],94%
same,Population Pyknosed Nuclei (%),[4],55%
same,Population Tubulin-Different-Phenotype (%),[4],93%
same,Total Cell Count,[4],157
same,Population Apoptotic (%),[5],55%
same,Population Fragmented Nuclei (%),[5],11%
same,Population Healthy Nuclei (%),[5],48%
same,Population Hoechst High Intensity Objects (%),[5],18%
same,Population Membrane Permeable-Phenotype (%),[5],3%
same,Population Mitochondria Different-Phenotype (%),[5],85%
same,Population Mitotic Cells (%),[5],44%
same,Population Normal (%),[5],81%
same,Population Pyknosed Nuclei (%),[5],40%
same,Population Tubulin-Different-Phenotype (%),[5],86%
same,Total Cell Count,[5],212
same,Population Apoptotic (%),[6],24%
same,Population Fragmented Nuclei (%),[6],4%
same,Population Healthy Nuclei (%),[6],56%
same,Population Hoechst High Intensity Objects (%),[6],3%
same,Population Membrane Permeable-Phenotype (%),[6],7%
same,Population Mitochondria Different-Phenotype (%),[6],57%
same,Population Mitotic Cells (%),[6],75%
same,Population Normal (%),[6],96%
same,Population Pyknosed Nuclei (%),[6],38%
same,Population Tubulin-Different-Phenotype (%),[6],71%
same,Total Cell Count,[6],295
same,Population Apoptotic (%),[7],88%
same,Population Fragmented Nuclei (%),[7],15%
same,Population Healthy Nuclei (%),[7],27%
same,Population Hoechst High Intensity Objects (%),[7],12%
same,Population Membrane Permeable-Phenotype (%),[7],5%
same,Population Mitochondria Different-Phenotype (%),[7],100%
same,Population Mitotic Cells (%),[7],11%
same,Population Normal (%),[7],87%
same,Population Pyknosed Nuclei (%),[7],56%
same,Population Tubulin-Different-Phenotype (%),[7],98%
same,Total Cell Count,[7],230
same,Population Apoptotic (%),[8],83%
same,Population Fragmented Nuclei (%),[8],7%
same,Population Healthy Nuclei (%),[8],35%
same,Population Hoechst High Intensity Objects (%),[8],4%
same,Population Membrane Permeable-Phenotype (%),[8],10%
same,Population Mitochondria Different-Phenotype (%),[8],81%
same,Population Mitotic Cells (%),[8],16%
same,Population Normal (%),[8],95%
same,Population Pyknosed Nuclei (%),[8],57%
same,Population Tubulin-Different-Phenotype (%),[8],96%
same,Total Cell Count,[8],162
same,Population Apoptotic (%),[9],55%
same,Population Fragmented Nuclei (%),[9],14%
same,Population Healthy Nuclei (%),[9],56%
same,Population Hoechst High Intensity Objects (%),[9],19%
same,Population Membrane Permeable-Phenotype (%),[9],2%
same,Population Mitochondria Different-Phenotype (%),[9],66%
same,Population Mitotic Cells (%),[9],44%
same,Population Normal (%),[9],80%
same,Population Pyknosed Nuclei (%),[9],29%
same,Population Tubulin-Different-Phenotype (%),[9],74%
same,Total Cell Count,[9],246
same,Population Apoptotic (%),[10],31%
same,Population Fragmented Nuclei (%),[10],4%
same,Population Healthy Nuclei (%),[10],75%
same,Population Hoechst High Intensity Objects (%),[10],1%
same,Population Membrane Permeable-Phenotype (%),[10],8%
same,Population Mitochondria Different-Phenotype (%),[10],20%
same,Population Mitotic Cells (%),[10],68%
same,Population Normal (%),[10],98%
same,Population Pyknosed Nuclei (%),[10],19%
same,Population Tubulin-Different-Phenotype (%),[10],54%
same,Total Cell Count,[10],469
same,Population Apoptotic (%),[11],92%
same,Population Fragmented Nuclei (%),[11],17%
same,Population Healthy Nuclei (%),[11],30%
same,Population Hoechst High Intensity Objects (%),[11],15%
same,Population Membrane Permeable-Phenotype (%),[11],5%
same,Population Mitochondria Different-Phenotype (%),[11],100%
same,Population Mitotic Cells (%),[11],7%
same,Population Normal (%),[11],84%
same,Population Pyknosed Nuclei (%),[11],52%
same,Population Tubulin-Different-Phenotype (%),[11],96%
same,Total Cell Count,[11],223
same,Population Fragmented Nuclei (%),[12],4%
same,Population Healthy Nuclei (%),[12],54%
same,Population Hoechst High Intensity Objects (%),[12],3%
same,Population Membrane Permeable-Phenotype (%),[12],9%
same,Population Mitochondria Different-Phenotype (%),[12],68%
same,Population Normal (%),[12],96%
same,Population Pyknosed Nuclei (%),[12],41%
same,Total Cell Count,[12],178
